Experimental findings from PubChem BioAssay AID2247 (Johns Hopkins Ion Channel Center, 2010) are described below.

Hit rate of the full screen: of about 300,000 compounds, about 1,200 (0.4%) were called active.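 Rule for the calls: active = B-score over 3 SD under the library average, no early fluorescence shift, positive overall ratio signal; inactive = the rest.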 The entries come from a sample that favours actives as a whole.

Short transient receptor potential channel 4 (Mus musculus), sequence (Q9QUQ5 whole entry, looked up): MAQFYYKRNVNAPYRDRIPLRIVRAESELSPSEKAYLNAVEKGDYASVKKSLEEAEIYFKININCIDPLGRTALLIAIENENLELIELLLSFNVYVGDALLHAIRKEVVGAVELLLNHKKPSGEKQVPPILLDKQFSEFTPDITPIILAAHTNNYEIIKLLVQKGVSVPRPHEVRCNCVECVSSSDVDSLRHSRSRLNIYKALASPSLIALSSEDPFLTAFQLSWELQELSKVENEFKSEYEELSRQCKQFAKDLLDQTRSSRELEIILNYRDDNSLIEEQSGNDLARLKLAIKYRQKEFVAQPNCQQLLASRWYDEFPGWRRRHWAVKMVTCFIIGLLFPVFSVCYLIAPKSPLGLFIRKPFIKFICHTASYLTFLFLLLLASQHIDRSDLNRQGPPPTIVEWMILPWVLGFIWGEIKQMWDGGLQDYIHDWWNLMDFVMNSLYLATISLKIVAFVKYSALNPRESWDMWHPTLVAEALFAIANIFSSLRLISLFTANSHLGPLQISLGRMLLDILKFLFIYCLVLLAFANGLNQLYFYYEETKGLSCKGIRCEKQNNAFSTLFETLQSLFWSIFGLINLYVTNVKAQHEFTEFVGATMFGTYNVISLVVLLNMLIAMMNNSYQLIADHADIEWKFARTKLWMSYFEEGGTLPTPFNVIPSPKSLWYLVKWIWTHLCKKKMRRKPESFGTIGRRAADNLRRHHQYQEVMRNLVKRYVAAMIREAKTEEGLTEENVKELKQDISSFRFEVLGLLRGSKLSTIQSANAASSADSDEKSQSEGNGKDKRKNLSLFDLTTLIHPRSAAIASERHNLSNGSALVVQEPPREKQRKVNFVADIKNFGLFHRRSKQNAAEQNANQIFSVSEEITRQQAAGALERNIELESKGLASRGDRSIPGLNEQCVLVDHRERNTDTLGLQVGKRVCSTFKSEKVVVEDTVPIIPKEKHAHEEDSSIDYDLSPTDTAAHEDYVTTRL

This assay concerns the target Short transient receptor potential channel 4 (Mus musculus) (UniProt Q9QUQ5). In words: blockers of DAMGO-evoked TRPC4 calcium flux – Fluo4 calcium, HEK293 TRPC4beta/mu-opioid cells, primary screen (AID 2247). The following applies: at 10 µM; active compounds read low. In a few lines: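 Assay system: HEK293 cells with stable TRPC4beta plus mu-opioid receptor expression; Probe or stimulus: DAMGO in two steps, submaximal then maximal; Dosing: single-point compound dosing; Measured by: Fluo4 calcium-dye fluorescence, kinetic read; Read-out basis: B score from integrated Fluo4 fluorescence ratio.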
(In general: Calcium assays in cells follow changes in intracellular calcium, usually with a dye or a luminescent sensor.)
As to `CCOC(=O)C1(CCc2ccccc2)CCN(Cc2ccco2)CC1`, the B-score was -8 (active).
To `COc1ccc(C(=O)C2CN(C)CC2C(=O)c2ccc(OC)cc2)cc1` (stereo not given) belongs “inactive”; to `N#CC1=C(N)Oc2c(c(=O)oc3ccccc23)C1c1ccccc1OC(=O)c1cccs1` (stereo not given), “inactive”.
Turning to `CN1CCC(OC(=O)c2cccc(F)c2)CC1`, the B-score result was “inactive”.
Regarding `CCOc1cccc(=NC2CCCCC2)c2c(C)[nH]c(C)c12`, the B-score entry is “inactive”.
Regarding `c1ccc(CCN2CCC3(CC2)OCCO3)cc1`, the B-score entry is “inactive”.
For `CC(=O)N(C1=NCCCS1)c1ccccc1F`, the B-score result was “inactive”.
For `Cc1ccc(C2CN(C)CC2C(=O)c2ccc(F)cc2)cc1` (stereo not given), the B-score was -6 (active).
On to `COc1ccc(CN2CCN(c3ccccc3F)CC2)c(OC)c1`, for which the B-score entry is “inactive”.
Take `O=c1[nH]c(CN2CC=C(c3ccccc3)CC2)nc2scc(-c3cccs3)c12`: the B-score result was “inactive”.
As for `OCC#CC[N+]1(CC#Cc2ccccc2)CCCC1`, the B-score result is “inactive”.
Regarding `CN(C)CC1CCCCC1=O` (stereo not given), the B-score entry is “inactive”.
As to `COC(=O)C1=C(c2cc3ccccc3s2)C[C@@H]2CC[C@H]1N2C(=O)NCc1cccc2ccccc12`, the B-score result was “inactive”.
Consider `COc1ccc(N=Cc2c(O)n(C)c(=O)[nH]c2=O)cc1`, for which the B-score entry is “inactive”.
With `CCOC(=O)C1(Cc2ccc(Cl)cc2)CCN(C(C)CCn2cccn2)CC1` (stereo not given), the B-score is -6 (active).
On to `CNCC(O)c1cc(F)c(OCc2ccccc2)c(OCc2ccccc2)c1F` (stereo not given), for which the B-score entry was “inactive”.
Regarding `CSc1ccc(C(=O)C2CCCN(Cc3ccn[nH]3)C2)cc1` (stereo not given), the B-score result is “inactive”.
For the compound `CCC(=NCc1ccco1)c1c(O)n(Cc2ccccc2)c(=O)[nH]c1=O`, the B-score result was “inactive”.
For `COC(=O)C1=C(c2cc3ccccc3s2)C[C@@H]2CC[C@H]1N2C(=O)NCCO`, the B-score was -6 (active).
For `COC(=O)C1=C(c2cc3ccccc3s2)C[C@@H]2CC[C@H]1N2C(=O)NC(C)C`, the B-score result was “inactive”.
